One assay concerns the target T1, mouse Elp2 protein (Mus musculus, UniProt Q91WG4).
T1 sequence (Q91WG4 1-831): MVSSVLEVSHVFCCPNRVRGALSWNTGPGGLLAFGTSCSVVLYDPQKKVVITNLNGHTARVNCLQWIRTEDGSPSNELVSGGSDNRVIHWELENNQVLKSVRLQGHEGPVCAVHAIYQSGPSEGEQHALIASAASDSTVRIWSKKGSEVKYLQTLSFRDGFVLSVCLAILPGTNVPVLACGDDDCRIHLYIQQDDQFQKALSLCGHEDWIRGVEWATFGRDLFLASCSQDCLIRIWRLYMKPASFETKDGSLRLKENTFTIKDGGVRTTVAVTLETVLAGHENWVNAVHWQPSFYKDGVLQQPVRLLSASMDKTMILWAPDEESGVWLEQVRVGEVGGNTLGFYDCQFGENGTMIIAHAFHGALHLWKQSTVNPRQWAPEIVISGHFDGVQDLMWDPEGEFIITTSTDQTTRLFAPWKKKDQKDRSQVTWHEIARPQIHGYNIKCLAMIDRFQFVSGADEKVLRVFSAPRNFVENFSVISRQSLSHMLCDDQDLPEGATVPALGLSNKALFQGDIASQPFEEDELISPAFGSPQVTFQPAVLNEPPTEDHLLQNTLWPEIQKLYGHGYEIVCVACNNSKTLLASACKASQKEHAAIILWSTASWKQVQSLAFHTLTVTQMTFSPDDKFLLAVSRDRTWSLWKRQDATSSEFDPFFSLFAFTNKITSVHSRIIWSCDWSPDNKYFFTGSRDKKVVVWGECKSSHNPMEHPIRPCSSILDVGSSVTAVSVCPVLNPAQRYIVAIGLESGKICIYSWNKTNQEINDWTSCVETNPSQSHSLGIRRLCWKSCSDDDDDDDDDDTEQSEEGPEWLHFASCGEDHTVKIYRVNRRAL
Briefly: SPRi affinity measurement of chip-immobilized library compounds to Elp2 protein. It counts as binding.

Assay [1] concerns melanoma cells bearing B-Raf^V600E. The conditions noted are these: cited from earlier work.
For assay [2], the system named is C2C12 cells. Nature of the assay: Mineralization assessment by Alizarin Red S staining, ID model. It counts as cell-based, mouse. The conditions noted are these: C2C12, day 35, with TNF-α, vs negative control (p < 0.05).
The test system of assay [3] is MC3T3-E1 cells. Briefly: Mineralization assessment by Alizarin Red S staining, SD model. It counts as cell-based, mouse. The conditions noted are these: MC3T3-E1, day 35, with TNF-α, vs negative control (p < 0.05).
In assay [4] the test system is C2C12 cells. Nature of the assay: Q-PCR of osteogenic differentiation marker genes, ID model. The conditions noted are these: C2C12, day 7, with TNF-α. It counts as cell-based, mouse. Summed up:
(§1)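 On day 7 after day-0 treatment (5 ng mL−1 TNF-α ± test compound; C2C12 also with 100 ng mL−1 BMP-2), 2 × 10^5 cells harvested. Total RNA by TRIzol, column-purified and DNase-treated; 0.25 μg reverse transcribed. COL-I, ALP, OCN, BMP-2, RUNX-2 and OSX measured by real-time Q-PCR with gene-specific primers. Normalised to β-actin by ΔΔCt. Triplicate.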

The test system of assay [5] is B-Raf^V600E dependented tumor xenograft models. The note with it: orally dosed, without evidence of cytotoxicity; cited from earlier work.
In assay [6] the test system is MC3T3-E1 cells. Nature of the assay: ALP staining and activity, self-differentiation. It counts as cell-based. The note with it: Mus musculus, MC3T3-E1, read-out: EC50 based on ALP activity. An outline of the steps: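 MC3T3-E1 cells in DMEM with 10% FBS and 1% penicillin/streptomycin at 37 °C, 5% CO2; plated at 50% confluence, 24 h. No inducer. On day 0, given ddH2O solvent or 5 ng mL−1 TNF-α ± test compound at eleven levels (10 nM–800 μM). On day 7: kit ALP stain; ALP activity by OD 405 nm, per μg BCA total protein; EC50 from ALP activity. Mean ± SEM, triplicate.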

In assay [7] the test system is C2C12 cells. Briefly: ALP staining and activity, inflammatory differentiation. It counts as cell-based. The conditions noted are these: Mus musculus, C2C12, read-out: EC50 based on ALP activity.
Assay [8] concerns MC3T3-E1 cells. Nature of the assay: Q-PCR of osteogenic differentiation marker genes, SD model. It counts as cell-based, mouse. The conditions noted are these: MC3T3-E1, day 7, with TNF-α. Summed up: as §1
The mark [9] stands for this setting: SPRi, Elp2 200-3200 nM, 1:1 Langmuir binding.

We go through 7 compounds from article PMC9059734 (RSC Advances, 2019).

Structures can show the parent of a compound that is named as a salt. Where two headings read alike, the source gives them in different places.

As to `CNC[C@H](O)c1ccc(O)c(O)c1` [Epinephrine bitartrate], at mouse Elp2 protein, the Kd is 0.676 µM, the koff stood at 0.000529 s⁻¹ and the kon came out at 783 M⁻¹ s⁻¹.
As for `CCCS(=O)(=O)Nc1ccc(F)c(C(=O)c2c[nH]c3ncc(Cl)cc23)c1F` [PLX-4720], in assay [1], the ERK phosphorylation entry was “significantly inhibits”. The “Mineralization, Alizarin Red S stained spots” value in the assay with C2C12 cells [2] and with MC3T3-E1 cells [3] was “more stained spots compared with the negative control” each time. Further, the “mRNA expression levels of COL-I, ALP, OCN, BMP-2, RUNX-2 and OSX” value in the assay with C2C12 cells [4] and in the assay on MC3T3-E1 cells [8] was “elevated” in each case. In [5], the tumor growth result is listed as “tumor growth delays”. In addition, the EC50 was determined as 16.7 µM in the assay with MC3T3-E1 cells [6] and 10.3 µM with C2C12 cells [7].
On mouse Elp2 protein, `CC(C)NCC(O)c1ccc(O)c(O)c1` (centres unmarked) [Isoprenaline hydrochloride] gave a Kd of 4.6 µM, a koff of 0.00454 s⁻¹ and a kon of 987 M⁻¹ s⁻¹.
In the case of RK-33, on mouse Elp2 protein (setting [9]), the Kd came to 0.481 µM, the koff came out at 2.59e-05 s⁻¹ and the kon came to 53.8 M⁻¹ s⁻¹.
In the case of `Cn1nnc2c(C(N)=O)ncn2c1=O` [Temozolomide], at mouse Elp2 protein, the affinity, expressed as Kd, was 2.53 µM; the koff stood at 0.000462 s⁻¹; the kon came to 182 M⁻¹ s⁻¹.
At mouse Elp2 protein (setting [9]), `CC(C)N(CCC(c1ccccc1)c1cc(CO)ccc1O)C(C)C` (centres unmarked) [5-Hydroxymethyl tolterodine] came in with a Kd of 1.47 µM, a koff of 0.0166 s⁻¹ and a kon of 11300 M⁻¹ s⁻¹.
For `O=C1O[C@H](CO)[C@@H](O)[C@H](O)[C@H]1O` [Gluconolactone], at mouse Elp2 protein, binding was put at a Kd of 31 µM, the koff was 0.0819 s⁻¹ and the kon stood at 2640 M⁻¹ s⁻¹.
